Laboratory results from ChEMBL document CHEMBL1142087 (Antimicrob Agents Chemother, 2007).
Active and inactive are the calls of the source. No cut-off for these calls is given here.

Columns and labels:
Mus musculus [1] = assay: Effect on survival of BALB/c mouse infected with influenza A virus (A/duck/Minnesota/1525/1981 (H5N1)) at 300 mg/kg/day, po qid for 5 days administered 60 hrs after infection relative to carboxymethyl cellulose; type: functional, organism-based
Mus musculus [2] = assay: Effect on survival in BALB/c mouse infected with influenza A virus (A/duck/Minnesota/1525/1981 (H5N1)) at 600 mg/kg/day, po administered 48 hrs after infection relative to carboxymethyl cellulose; type: functional, organism-based
Mus musculus [3] = assay: Lowering of arterial oxygen saturation decline in BALB/c mouse infected with influenza A virus (A/duck/Minnesota/1525/1981 (H5N1)) at 3 mg/kg/day, po once daily for 5 days administered 1 hr after infection measured on day 11 relative to carboxymethyl cellulose; type: functional
Mus musculus [4] = assay: Inhibition of increase in lung weight of BALB/c mouse infected with influenza A virus (A/duck/Minnesota/1525/1981 (H5N1)) at 100 mg/kg/day, po qid for 5 days administered 1 hr after infection measured on day 6 relative to carboxymethyl cellulose; type: functional
Mus musculus [5] = assay: Effect on survival of BALB/c mouse infected with influenza A virus (A/duck/Minnesota/1525/1981 (H5N1)) at 100 mg/kg/day, po twice daily for 5 days administered 1 hr after infection relative to carboxymethyl cellulose; type: functional, organism-based
Mus musculus [6] = assay: Effect on survival in BALB/c mouse infected with influenza A virus (A/duck/Minnesota/1525/1981 (H5N1)) at 600 mg/kg/day, po administered 60 hrs after infection relative to carboxymethyl cellulose; type: functional, organism-based
Mus musculus [7] = assay: Effect on survival of BALB/c mouse infected with influenza A virus (A/duck/Minnesota/1525/1981 (H5N1)) at 33 mg/kg/day, po qid for 5 days administered 1 hr after infection relative to carboxymethyl cellulose; type: functional, organism-based
Mus musculus [8] = assay: Effect on survival in BALB/c mouse infected with influenza A virus (A/duck/Minnesota/1525/1981 (H5N1)) at 300 mg/kg/day, po administered 48 hrs after infection relative to carboxymethyl cellulose; type: functional, organism-based
Mus musculus [9] = assay: Effect on survival of BALB/c mouse infected with influenza A virus (A/duck/Minnesota/1525/1981 (H5N1)) at 3 mg/kg/day, po once daily for 5 days administered 1 hr after infection relative to carboxymethyl cellulose; type: functional, organism-based
Mus musculus [10] = assay: Effect on survival in BALB/c mouse infected with influenza A virus (A/duck/Minnesota/1525/1981 (H5N1)) at 600 mg/kg/day, po administered 4 hrs after infection relative to carboxymethyl cellulose; type: functional, organism-based
Mus musculus [11] = assay: Effect on survival in BALB/c mouse infected with influenza A virus (A/duck/Minnesota/1525/1981 (H5N1)) at 300 mg/kg/day, po administered 24 hrs after infection relative to carboxymethyl cellulose; type: functional, organism-based
Influenza A virus [12] = assay: Inhibition of Influenza A virus (A/gull/Pennsylvania/4175/83 (H5N1)) replication in MDCK cells by virus yield reduction assay; type: functional
Mus musculus [13] = assay: Lowering of arterial oxygen saturation decline in BALB/c mouse infected with influenza A virus (A/duck/Minnesota/1525/1981 (H5N1)) at 10 mg/kg/day, po once daily for 5 days administered 1 hr after infection measured on day 11 relative to carboxymethyl cellulose; type: functional
Mus musculus [14] = assay: Lowering of Arterial oxygen saturation decline in BALB/c mouse infected with influenza A virus (A/duck/Minnesota/1525/1981 (H5N1)) at 3 mg/kg/day, po twice daily for 5 days administered 1 hr after infection measured on day 11 relative to carboxymethyl cellulose; type: functional
Outline: (§1)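 Arterial oxygen saturation was measured by pulse oximeter, with the ear probe placed on the thigh and read after 30 s stabilization. Values were taken on day 11, 10 mice per group. Mice dead from infection were assigned 75%. Means were compared with CMC controls by t test.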

Mus musculus [15] = assay: Effect on survival in BALB/c mouse infected with influenza A virus (A/duck/Minnesota/1525/1981 (H5N1)) at 600 mg/kg/day, po administered 24 hrs after infection relative to carboxymethyl cellulose; type: functional, organism-based
Mus musculus [16] = assay: Lowering of arterial oxygen saturation decline in BALB/c mouse infected with influenza A virus (A/duck/Minnesota/1525/1981 (H5N1)) at 300 mg/kg/day, po qid for 5 days administered 120 hrs after infection measured on day 11 relative to carboxymethyl cellulose; type: functional
Mus musculus [17] = assay: Lowering of arterial oxygen saturation decline in BALB/c mouse infected with influenza A virus (A/duck/Minnesota/1525/1981 (H5N1)) at 300 mg/kg/day, po qid for 5 days administered 36 hrs after infection measured on day 11 relative to carboxymethyl cellulose; type: functional
Mus musculus [18] = assay: Effect on survival in BALB/c mouse infected with influenza A virus (A/duck/Minnesota/1525/1981 (H5N1)) at 600 mg/kg/day, po administered 12 hrs after infection relative to carboxymethyl cellulose; type: functional, organism-based
Influenza A virus [19] = assay: Inhibition of influenza A virus (A/duck/Minnesota/1525/1981 (H5N1)) replication in MDCK cells by virus yield reduction assay; type: functional
Mus musculus [20] = assay: Effect on survival of BALB/c mouse infected with influenza A virus (A/duck/Minnesota/1525/1981 (H5N1)) at 300 mg/kg/day, po qid for 5 days administered 1 hr after infection relative to carboxymethyl cellulose; type: functional, organism-based
Mus musculus [21] = assay: Lowering of Arterial oxygen saturation decline in BALB/c mouse infected with influenza A virus (A/duck/Minnesota/1525/1981 (H5N1)) at 33 mg/kg/day, po qid for 5 days administered 1 hr after infection measured on day 11 relative to carboxymethyl cellulose; type: functional
Mus musculus [22] = assay: Lowering of Arterial oxygen saturation decline in BALB/c mouse infected with influenza A virus (A/duck/Minnesota/1525/1981 (H5N1)) at 300 mg/kg/day, po qid for 5 days administered 1 hr after infection measured on day 11 relative to carboxymethyl cellulose; type: functional; outline: as §1
Mus musculus [23] = assay: Lowering of Arterial oxygen saturation decline in BALB/c mouse infected with influenza A virus (A/duck/Minnesota/1525/1981 (H5N1)) at 100 mg/kg/day, po twice daily for 5 days administered 1 hr after infection measured on day 11 relative to carboxymethyl cellulose; type: functional; outline: as §1
Mus musculus [24] = assay: Effect on survival of BALB/c mouse infected with influenza A virus (A/duck/Minnesota/1525/1981 (H5N1)) at 300 mg/kg/day, po qid for 5 days administered 84 hrs after infection relative to carboxymethyl cellulose; type: functional, organism-based
Mus musculus [25] = assay: Lowering of arterial oxygen saturation decline in BALB/c mouse infected with influenza A virus (A/duck/Minnesota/1525/1981 (H5N1)) at 30 mg/kg/day, po once daily for 5 days administered 1 hr after infection measured on day 11 relative to carboxymethyl cellulose; type: functional
Mus musculus [26] = assay: Effect on survival of BALB/c mouse infected with influenza A virus (A/duck/Minnesota/1525/1981 (H5N1)) at 300 mg/kg/day, po qid for 5 days administered 24 hrs after infection relative to carboxymethyl cellulose; type: functional, organism-based
Mus musculus [27] = assay: Lowering of arterial oxygen saturation decline in BALB/c mouse infected with influenza A virus (A/duck/Minnesota/1525/1981 (H5N1)) at 300 mg/kg/day, po qid for 5 days administered 96 hrs after infection measured on day 11 relative to carboxymethyl cellulose; type: functional

SMILES: NC(=O)c1nc(F)cnc1O [FAVIPIRAVIR]
- Activity (Mus musculus [1]): Active
- Activity (Mus musculus [2]): Active
- Activity (Mus musculus [3]): 75%
- Activity (Mus musculus [4]): 140 mg
- Activity (Mus musculus [5]): Active
- Activity (Mus musculus [6]): Active
- Activity (Mus musculus [7]): Active
- Activity (Mus musculus [8]): Active
- Activity (Mus musculus [9]): inactive
- Activity (Mus musculus [10]): Active
- Activity (Mus musculus [11]): Active
- EC90 (Influenza A virus [12]): 7.7 µM
- Activity (Mus musculus [13]): 77%
- Activity (Mus musculus [14]): 75%
- Activity (Mus musculus [15]): Active
- Activity (Mus musculus [16]): 76%
- Activity (Mus musculus [17]): 84.6%
- Activity (Mus musculus [18]): Active
- EC90 (Influenza A virus [19]): 2600 nM
- Activity (Mus musculus [20]): Active
- Activity (Mus musculus [21]): 84.8%
- Activity (Mus musculus [22]): 88.6%
- Activity (Mus musculus [23]): 84.2%
- Activity (Mus musculus [24]): Active
- Activity (Mus musculus [25]): 81.4%
- Activity (Mus musculus [26]): Active
- Activity (Mus musculus [27]): 81.2%
